This is an account of results in ChEMBL document CHEMBL1125890, “Synthesis, calcium-channel-blocking activity, and antihypertensive activity of 4-(diarylmethyl)-1-[3-(aryloxy)propyl]piperidines and structurally related compounds” (J Med Chem, 1991).

The species entered for assay [1] is Oryctolagus cuniculus. Put plainly: Calcium channel-blocking activity by determined by ability to antagonize calcium-induced contractions of isolated rabbit aortic strips. Format: functional. Conditions: Aorta, read-out: pA2 (converted). Summed up: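 Rabbit aortic strips were bathed in turn in CaCl2-containing buffer, CaCl2-free buffer, then depolarizing (KCl) CaCl2-free buffer. Cumulative CaCl2 addition induced contractions, recorded with force-displacement transducers. Responses were compared without and with 1–100 nM test compound. pA2 was calculated by the Van Rossum method from at least three tissues.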

The test system of assay [2] is Rattus norvegicus. Put plainly: Antihypertensive activity expressed as change in mean arterial blood pressure (MABP) in spontaneously hypertensive rats (SHR), at 3-6h after 30 mg/kg oral administration. Format: functional, Artery. Summed up:
(§1)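 Adult male SHR, catheter implanted in carotid artery or abdominal aorta under anesthesia at least 24 h before dosing. Baseline pressure recorded 1-1.5 h. Compound given orally at 30 mg/kg as solution or suspension in 0.5% Tween 80/distilled H2O (v/v) or other vehicle. MABP read at 0.5, 1, 1.5, 2, 3, 4, 5 and 6 h. Average percent change from predose calculated per period. Paired one-tailed t test, p < 0.05. n = 3-6 rats unless noted.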

In assay [3] the test system is Rattus norvegicus. Put plainly: Antihypertensive activity expressed as change in mean arterial blood pressure (MABP) in spontaneously hypertensive rats (SHR),at 0.5-2h after 30 mg/kg oral administration. Type of assay: functional, Artery. Summed up:
as §1

For the molecule `COC(=O)C1=C(C)NC(C)=C(C(=O)OC)C1c1ccccc1[N+](=O)[O-]` [NIFEDIPINE], the Kb in assay [1] was 0.158 nM. Besides, the Change is -35% in assay [2] and -30% in assay [3].

Turning to `CC(C)(C)c1ccc(OCCCN2CCC(C(c3ccc(F)cc3)c3ccc(F)cc3)CC2)cc1`, the Kb in assay [1] is 1 nM. In addition, the Change in assay [2] is given as -10%; in assay [3] it was -15%.

As to `COc1ccc([C@@H]2Sc3ccccc3N(CCN(C)C)C(=O)[C@@H]2OC(C)=O)cc1` [DILTIAZEM], the Kb in assay [1] was 20 nM. The Change is -13% in assay [2] and -14% in assay [3].

With `COc1cc(C(C)=O)ccc1OCCCN1CCC(C(O)(c2ccc(F)cc2)c2ccc(F)cc2)CC1`, the Kb in assay [1] was 10 nM. Further, the Change in assay [2] is given as -9%; in assay [3], -5%.

`COc1ccc(C(c2ccc(OC)cc2)C2CCN(CCCOc3ccc(C(C)=O)cc3OC)CC2)cc1`: the Kb in assay [1] is 10 nM. The Change in assay [2] came to 1%; in assay [3], 2%.

For the molecule `COc1cc(C(C)=O)ccc1OCCCN1CCC(C(c2ccc(F)cc2)C2CCCCC2)CC1` (stereo not drawn), the Kb in assay [1] was 5.01 nM. Besides, the Change in assay [2] is listed as -6%; in assay [3], 3%.

Regarding `Fc1ccc(C(c2ccc(F)cc2)C2CCN(CCCOc3ccc(Br)cc3)CC2)cc1`, the Kb in assay [1] was 1.58 nM. Also, the values for the Change in assay [2] and in assay [3] were -17% and -3%, respectively.

As to `Fc1ccc(C(c2ccc(F)cc2)C2CCN(CCOc3cccc4ccccc34)CC2)cc1`, the Kb in assay [1] was 12.6 nM. For the same molecule, the Change in assay [2] is on record as -27%; in assay [3] it was -19%.

`CCc1ccc(OCCCN2CCC(C(c3ccc(F)cc3)c3ccc(F)cc3)CC2)c(OC)c1`: the Kb in assay [1] was 2.51 nM. For the same molecule, the Change is -7% in assay [2] and -9% in assay [3].

As for `CC(=O)Nc1ccc(OCCCN2CCC(C(c3ccc(F)cc3)c3ccc(F)cc3)CC2)cc1`, in assay [1], the Kb is 12.6 nM. Besides, the Change in assay [2] and in assay [3] was -12% throughout.

For `Cc1cccc(C)c1NC(=O)CN1CCN(CCCC(c2ccc(F)cc2)c2ccc(F)cc2)CC1` [LIDOFLAZINE], the Kb in assay [1] is 31.6 nM. Besides, the Change in assay [2] and in assay [3] was -9% each time.

For `COc1cc(C(C)=O)ccc1OCCCN1CCC(C(c2ccc(F)cc2)c2ccccn2)CC1` (stereo not drawn), the Kb in assay [1] was 158 nM. Further, the Change in assay [2] is listed as 3%; in assay [3], -3%.

As for `Nc1ccc(OCCCN2CCC(C(c3ccc(F)cc3)c3ccc(F)cc3)CC2)cc1`, the Kb in assay [1] was 31.6 nM. The Change is listed as -8% in assay [2] and -5% in assay [3].

With `COc1cc(C(C)=O)ccc1OCCCCCN1CCC(C(c2ccc(F)cc2)c2ccc(F)cc2)CC1`, the Kb in assay [1] was 3.16 nM. Also, the Change is listed as -13% in assay [2] and -5% in assay [3].

Take `COc1ccc(CCN(C)CCCC(C#N)(c2ccc(OC)c(OC)c2)C(C)C)cc1OC` (stereo not drawn) [VERAPAMIL]: the Kb in assay [1] was 10 nM. In addition, the Change in assay [2] was -22%; in assay [3], -19%.

With `COc1cc(C(C)=O)ccc1OCCCN1CCC(C(c2ccc(F)cc2)c2ccc(F)cc2)CC1`, the Kb in assay [1] was 1.58 nM. For the same molecule, the results for the Change in assay [2] and in assay [3] were -22% and -15%, respectively.

Consider `COc1cc(C(C)=O)ccc1OCCCCN1CCC(C(c2ccc(F)cc2)c2ccc(F)cc2)CC1`, for which, in assay [1], the Kb was 2.51 nM. The results for the Change in assay [2] and in assay [3] were -21% and -16%, respectively.

Take `COc1cc(C(C)=O)ccc1OCCCN1CCC(C(C#N)(c2ccc(F)cc2)c2ccc(F)cc2)C1` (stereo not drawn): the Kb in assay [1] is 6.31 nM. The Change in assay [2] is reported as 1%; in assay [3], -2%.

In the case of `Fc1ccc(C(c2ccc(F)cc2)C2CCN(CCCOc3ccc(Cl)cc3)CC2)cc1`, the Kb in assay [1] is 2 nM. Besides, the Change is -25% in assay [2] and -15% in assay [3].

Consider `COC(=O)c1ccc(OCCCN2CCC(C(c3ccc(F)cc3)c3ccc(F)cc3)CC2)c(OC)c1`, for which the Kb in assay [1] is 1.26 nM. For the same molecule, the Change in assay [2] is reported as -2%; in assay [3], -4%.

Regarding `O=S(=O)(CCCN1CCC(C(c2ccc(F)cc2)c2ccc(F)cc2)CC1)c1ccccc1`, in assay [1], the Kb is 20 nM. The values for the Change in assay [2] and in assay [3] were 3% and 2%, respectively.

`COc1cc(C(C)=O)ccc1OCCCN1CCC(C(C#N)(c2ccc(F)cc2)c2ccc(F)cc2)CC1`: in assay [1], the Kb is 2 nM. Also, the Change was -26% in assay [2] and -17% in assay [3].

Consider `NC(=O)c1ccc(OCCCN2CCC(C(c3ccc(F)cc3)c3ccc(F)cc3)CC2)cc1`, for which the Kb in assay [1] was 31.6 nM. In addition, the Change is -8% in assay [2] and -3% in assay [3].

Regarding `Fc1ccc(C(c2ccc(F)cc2)C2CCN(CCCCc3ccccc3)CC2)cc1`, in assay [1], the Kb was 2.51 nM. The Change in assay [2] is given as -9%; in assay [3] it was -5%.

Take `COc1cc(C(C)=O)ccc1OCCCN1CCC(C(O)(c2ccc(F)c(F)c2)c2ccc(F)c(F)c2)CC1`: the Kb in assay [1] is 2.51 nM. The values for the Change in assay [2] and in assay [3] were -24% and -5%, respectively.

For the molecule `Fc1ccc(C(c2ccc(F)cc2)C2CCN(CCCOc3ccc4ccccc4c3)CC2)cc1`, the Kb in assay [1] is 7.94 nM. For the same molecule, the results for the Change in assay [2] and in assay [3] were -4% and -7%, respectively.

Consider `Fc1ccc(OCCCN2CCC(C(c3ccc(F)cc3)c3ccc(F)cc3)CC2)cc1`, for which the Kb in assay [1] was 1.26 nM. For the same molecule, the Change in assay [2] is listed as -6%; in assay [3] it was -2%.

Consider `COc1cc(C(C)=O)ccc1OCCCN1CCC(C(c2ccc(F)cc2F)c2ccc(F)cc2F)CC1`, for which the Kb in assay [1] is 15.8 nM. Moreover, the results for the Change in assay [2] and in assay [3] were -16% and -12%, respectively.

Regarding `COc1cc(C(C)=O)ccc1OCCCN1CCC(C(c2ccccc2)c2ccc(F)cc2)CC1` (stereo not drawn), the Kb in assay [1] is 6.31 nM. The Change in assay [2] was -12%; in assay [3] it was -8%.

Consider `COc1cc(C(C)=O)ccc1OCCCN1CCCC(C(C#N)(c2ccc(F)cc2)c2ccc(F)cc2)C1` (stereo not drawn), for which the Kb in assay [1] was 7.94 nM. Moreover, the values for the Change in assay [2] and in assay [3] were 9% and 5%, respectively.

In the case of `COc1cc(C(C)=O)ccc1OCCCN1CCC(C(C(N)=O)(c2ccc(F)cc2)c2ccc(F)cc2)CC1`, in assay [1], the Kb is 25.1 nM. For the same molecule, the Change in assay [2] turned out to be 5%; in assay [3], 3%.

With `CN(CCCN1CCC(C(c2ccc(F)cc2)c2ccc(F)cc2)CC1)c1ccccc1`, the Kb in assay [1] was 2 nM. Also, the results for the Change in assay [2] and in assay [3] were -6% and -3%, respectively.

`COc1ccc(OCCCN2CCC(C(c3ccc(F)cc3)c3ccc(F)cc3)CC2)cc1`: the Kb in assay [1] is 2.51 nM. Further, the Change was -3% in assay [2] and -2% in assay [3].

With `COc1cc(C(C)=O)ccc1OCCCN1CCC(C(c2cccc(F)c2)c2cccc(F)c2)CC1`, the Kb in assay [1] is 3.16 nM. Also, the Change was -9% in assay [2] and -11% in assay [3].

`COc1ccccc1OCCCN1CCC(C(c2ccc(F)cc2)c2ccc(F)cc2)CC1`: in assay [1], the Kb is 2.51 nM. For the same molecule, the values for the Change in assay [2] and in assay [3] were -1% and -4%, respectively.

Consider `COc1cc(C(C)=O)ccc1OCCCN1CCCC(CC(C#N)(c2ccc(F)cc2)c2ccc(F)cc2)C1` (stereo not drawn), for which, in assay [1], the Kb is 12.6 nM. The Change is -5% in assay [2] and 2% in assay [3].

For the molecule `COc1cc(C(C)=O)ccc1OCCCN1CCC(C(c2ccc(F)c(F)c2)c2ccc(F)c(F)c2)CC1`, the Kb in assay [1] is 2.51 nM. Also, the Change was -35% in assay [2] and -28% in assay [3].

With `COc1cc(C(C)=O)ccc1OCCCN1CCC(CC(c2ccc(F)cc2)c2ccc(F)cc2)CC1`, the Kb in assay [1] is 3.16 nM. Also, the Change in assay [2] was -10%; in assay [3] it was -13%.

For `COc1cc(C(C)=O)ccc1OCCCN1CCC(Cc2ccc(F)cc2)CC1`, the Kb in assay [1] was 20 nM. Also, the Change in assay [2] is reported as -4%; in assay [3] it was -7%.

As to `Fc1ccc(C(c2ccc(F)cc2)C2CCN(CCOc3ccc4ccccc4c3)CC2)cc1`, the Kb in assay [1] was 3.98 nM. In addition, the values for the Change in assay [2] and in assay [3] were -30% and -16%, respectively.

Regarding `COc1cc(C(C)=O)ccc1OCCCN1CCC(=C(c2ccc(F)cc2)c2ccc(F)cc2)CC1`, the Kb in assay [1] was 3.98 nM. Besides, the Change was -12% in assay [2] and -9% in assay [3].

With `COc1cc(C(=O)O)ccc1OCCCN1CCC(C(c2ccc(F)cc2)c2ccc(F)cc2)CC1`, the Kb in assay [1] is 79.4 nM. Besides, the Change was 0% in assay [2] and 9% in assay [3].

As for `COc1cc(C(C)=O)ccc1OCCCN1CCC(CC(C#N)(c2ccc(F)cc2)c2ccc(F)cc2)C1` (stereo not drawn), the Kb in assay [1] is 10 nM. Besides, the Change in assay [2] is -7%; in assay [3], 3%.

For the molecule `COc1cc(C(C)O)ccc1OCCCN1CCC(C(c2ccc(F)cc2)c2ccc(F)cc2)CC1` (stereo not drawn), the Kb in assay [1] was 10 nM. Besides, the Change is -9% in assay [2] and -14% in assay [3].

With `CC(=O)c1ccc(OCCCN2CCC(C(c3ccc(F)cc3)c3ccc(F)cc3)CC2)cc1`, the Kb in assay [1] was 2.51 nM. The Change in assay [2] was 0%; in assay [3], -1%.

Turning to `Fc1ccc(C(c2ccc(F)cc2)C2CCN(CCCOc3ccccc3)CC2)cc1`, in assay [1], the Kb was 1.58 nM. The figures for the Change in assay [2] and in assay [3] were -2% and -1%, respectively.
